Laboratory results taken from ChEMBL document CHEMBL4371041, “Synthesis and evaluation of thieno[3,2-d]pyrimidine derivatives as novel FMS inhibitors” (Bioorg Med Chem Lett, 2019).
pIC50: −log10 of the molar value.

Experiments:
[1] = molecular target: Receptor-type tyrosine-protein kinase FLT3 (Homo sapiens) (UniProt P36888); assay: Inhibition of recombinant human N-terminal GST-tagged FLT3 (564 to end residues) expressed in baculovirus infected Sf21 insect cells at 1 uM using Abltide as substrate in presence of [gamma-33P]-ATP or [gamma-32P]-ATP relative to control
[2] = molecular target: Mast/stem cell growth factor receptor Kit (Homo sapiens) (UniProt P10721); assay: Inhibition of recombinant human N-terminal GST-tagged c-Kit (544 to end residues) expressed in baculovirus infected Sf21 insect cells at 1 uM using Poly (Glu4-Tyr) (4:1) as substrate in presence of [gamma-33P]-ATP or [gamma-32P]-ATP relative to control
[3] = molecular target: Voltage-gated inwardly rectifying potassium channel KCNH2 (Homo sapiens, UniProt Q12809); assay: Displacement of Tracer Red from human ERG by fluorescence polarization assay
MDA-MB-231 [4] = assay: Synergistic growth inhibition of human MDA-MB-231 cells assessed as combination index at 5 uM after 24 hrs in presence of paclitaxel by MTS assay; type: functional
Procedure, shortened: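 MDA-MB-231 human breast adenocarcinoma cells were treated with the test agent, paclitaxel, or both together, and cell growth inhibition was measured. Synergy was expressed as a combination index (CI) calculated from the growth-inhibition data.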

MDA-MB-231 [5] = assay: Inhibition of paclitaxel-induced FMS expression in human MDA-MB-231 cells by Western blot analysis; type: functional, cell-based
[6] = AUC (0 to 7 hrs) in CD-1 mouse at 3 mg/kg, iv; type: ADME, organism-based; set-up: dose 3 mg/kg, time < 7 hr, route intravenous; settings: in vivo
[7] = molecular target: Glycogen synthase kinase-3 alpha (Homo sapiens) (UniProt P49840); assay: Inhibition of recombinant human N-terminal His6-tagged GSK3alpha (2 to end residues) expressed in baculovirus infected Sf21 insect cells at 1 uM using GSK3 substrate in presence of [gamma-33P]-ATP or [gamma-32P]-ATP relative to control
[8] = molecular target: Tyrosine-protein kinase ABL1 (Homo sapiens) (UniProt P00519); assay: Inhibition of recombinant human N-terminal His6-tagged Abl (27 to end residues) expressed in baculovirus infected Sf21 insect cells at 1 uM using Abltide as substrate in presence of [gamma-33P]-ATP or [gamma-32P]-ATP relative to control
[9] = Cmax in CD-1 mouse at 10 mg/kg, po; type: ADME, organism-based; set-up: dose 10 mg/kg, route oral; settings: in vivo
Angiopoietin-1 receptor [10] = molecular target: T1, Angiopoietin-1 receptor (Homo sapiens, UniProt Q02763); assay: Inhibition of recombinant human N-terminal His6-tagged Tie2 (771 to end residues) expressed in baculovirus infected Sf21 insect cells at 1 uM using Poly (Glu4-Tyr) (4:1) as substrate in presence of [gamma-33P]-ATP or [gamma-32P]-ATP relative to control
[11] = Tmax in CD-1 mouse at 10 mg/kg, po; type: ADME, organism-based; settings: in vivo
[12] = molecular target: Vascular endothelial growth factor receptor 2 (Homo sapiens, UniProt P35968); assay: Inhibition of recombinant human N-terminal His6-tagged KDR (790 to end residues) expressed in baculovirus infected Sf21 insect cells at 1 uM using MBP as substrate in presence of [gamma-33P]-ATP or [gamma-32P]-ATP relative to control
[13] = molecular target: NUAK family SNF1-like kinase 1 (Homo sapiens) (UniProt O60285); assay: Inhibition of recombinant human N-terminal His6-tagged ARK5 (2 to end residues) expressed in baculovirus infected Sf21 insect cells at 1 uM using CHKtide as substrate in presence of [gamma-33P]-ATP or [gamma-32P]-ATP relative to control
[14] = tested on: RAF proto-oncogene serine/threonine-protein kinase (Homo sapiens), P04049 [Y340D,Y341D]; assay: Inhibition of recombinant human N-terminal GST-tagged c-RAF Y340D/Y341D double mutant (306 to 648 residues) expressed in baculovirus infected Sf21 insect cells at 1 uM using MEK1(K97R) as substrate in presence of [gamma-33P]-ATP or [gamma-32P]-ATP relative to control
[15] = molecular target: Tyrosine-protein kinase JAK3 (Homo sapiens) (UniProt P52333); assay: Inhibition of recombinant human N-terminal His6-tagged JAK3 (781 to end residues) expressed in baculovirus infected Sf21 insect cells at 1 uM using JAK3tide as substrate in presence of [gamma-33P]-ATP or [gamma-32P]-ATP relative to control
Angiopoietin-1 receptor [16] = molecular target: T1, Angiopoietin-1 receptor; assay: Inhibition of recombinant human N-terminal His6-tagged Tie2 (771 to end residues) expressed in baculovirus infected Sf21 insect cells using Poly (Glu4-Tyr) (4:1) as substrate in presence of [gamma-33P]-ATP or [gamma-32P]-ATP
[17] = molecular target: Discoidin domain-containing receptor 2 (Homo sapiens) (UniProt Q16832); assay: Inhibition of recombinant human N-terminal His6-tagged DDR2 (467 to end residues) expressed in baculovirus infected Sf21 insect cells at 1 uM using Axltide as substrate in presence of [gamma-33P]-ATP or [gamma-32P]-ATP relative to control
[18] = molecular target: Tyrosine-protein kinase FRK (Homo sapiens) (UniProt P42685); assay: Inhibition of recombinant human N-terminal His6-tagged PTK5 (218 to end residues) expressed in baculovirus infected Sf21 insect cells at 1 uM using JAK3tide as substrate in presence of [gamma-33P]-ATP or [gamma-32P]-ATP relative to control
[19] = molecular target: Fibroblast growth factor receptor 1 (Homo sapiens, UniProt P11362); assay: Inhibition of recombinant human N-terminal GST-tagged FGFR1 (456 to 765 residues) expressed in baculovirus infected Sf21 insect cells at 1 uM using IGF-IRtide (12-527) as substrate in presence of [gamma-33P]-ATP or [gamma-32P]-ATP relative to control
NFS-60 = assay: Growth inhibition of mouse NFS60 cells after 72 hrs by CellTiter96 AQueous one solution cell proliferation assay; type: functional; settings: NFS-60, 72 h
[20] = molecular target: Maternal embryonic leucine zipper kinase (Homo sapiens, UniProt Q14680); assay: Inhibition of recombinant human N-terminal GST-tagged MELK (1 to 340 residues) expressed in baculovirus infected Sf21 insect cells using KKLNRTLSFAEPG as substrate in presence of [gamma-33P]-ATP or [gamma-32P]-ATP
Procedure, shortened: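 Kinase panel of twenty-eight enzymes; IC50 values determined with ATP at the respective Km of each kinase.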

Cytochrome P450 2D6 = Cytochrome P450 2D6 (Homo sapiens, UniProt P10635); assay: Inhibition of CYP2D6 in human liver microsomes by LC-MS/MS analysis; type: ADME
Procedure, shortened: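 Reversible CYP inhibition measured in human liver microsomes; metabolite formation quantified by LC/MS/MS.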

[21] = Oral bioavailability in CD-1 mouse at 10 mg/kg; type: ADME, organism-based; settings: in vivo
[22] = molecular target: Platelet-derived growth factor receptor alpha (Homo sapiens) (UniProt P16234); assay: Inhibition of recombinant human N-terminal His6-tagged PDGFRalpha (550 to end residues) expressed in baculovirus infected Sf21 insect cells at 1 uM using Poly (Glu4-Tyr) (4:1) as substrate in presence of [gamma-33P]-ATP or [gamma-32P]-ATP relative to control

T1 sequence (Q02763 whole entry): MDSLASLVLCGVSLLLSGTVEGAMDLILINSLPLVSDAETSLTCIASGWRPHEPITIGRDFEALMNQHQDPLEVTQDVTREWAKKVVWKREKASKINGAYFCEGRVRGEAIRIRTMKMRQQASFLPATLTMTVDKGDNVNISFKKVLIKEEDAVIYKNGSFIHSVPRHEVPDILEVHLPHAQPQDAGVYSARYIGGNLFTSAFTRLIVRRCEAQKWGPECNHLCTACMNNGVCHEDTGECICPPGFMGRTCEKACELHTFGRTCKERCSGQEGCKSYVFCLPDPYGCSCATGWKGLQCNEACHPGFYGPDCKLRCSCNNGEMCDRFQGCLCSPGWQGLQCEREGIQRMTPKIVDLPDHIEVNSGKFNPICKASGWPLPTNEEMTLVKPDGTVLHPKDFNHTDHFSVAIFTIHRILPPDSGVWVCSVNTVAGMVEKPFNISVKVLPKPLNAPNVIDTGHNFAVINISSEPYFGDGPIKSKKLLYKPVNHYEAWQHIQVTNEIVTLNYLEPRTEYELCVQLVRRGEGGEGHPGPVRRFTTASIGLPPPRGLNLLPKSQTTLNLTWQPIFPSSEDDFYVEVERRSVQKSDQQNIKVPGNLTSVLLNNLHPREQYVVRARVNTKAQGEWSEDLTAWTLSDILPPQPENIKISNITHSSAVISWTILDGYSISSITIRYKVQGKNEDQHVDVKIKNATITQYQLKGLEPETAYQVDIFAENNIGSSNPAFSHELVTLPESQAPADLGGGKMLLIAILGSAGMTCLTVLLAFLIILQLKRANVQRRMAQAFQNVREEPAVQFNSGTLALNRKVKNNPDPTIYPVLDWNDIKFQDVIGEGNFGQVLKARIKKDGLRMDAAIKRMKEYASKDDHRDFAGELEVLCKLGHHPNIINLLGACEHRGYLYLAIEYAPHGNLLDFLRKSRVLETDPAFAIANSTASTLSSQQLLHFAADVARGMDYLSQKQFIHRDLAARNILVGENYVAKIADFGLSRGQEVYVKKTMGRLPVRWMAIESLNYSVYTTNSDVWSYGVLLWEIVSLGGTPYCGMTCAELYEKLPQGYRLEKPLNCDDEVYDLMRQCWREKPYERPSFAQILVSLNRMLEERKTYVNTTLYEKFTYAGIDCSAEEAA
Chain of Receptor-type tyrosine-protein kinase FLT3 (Homo sapiens) (P36888 whole entry): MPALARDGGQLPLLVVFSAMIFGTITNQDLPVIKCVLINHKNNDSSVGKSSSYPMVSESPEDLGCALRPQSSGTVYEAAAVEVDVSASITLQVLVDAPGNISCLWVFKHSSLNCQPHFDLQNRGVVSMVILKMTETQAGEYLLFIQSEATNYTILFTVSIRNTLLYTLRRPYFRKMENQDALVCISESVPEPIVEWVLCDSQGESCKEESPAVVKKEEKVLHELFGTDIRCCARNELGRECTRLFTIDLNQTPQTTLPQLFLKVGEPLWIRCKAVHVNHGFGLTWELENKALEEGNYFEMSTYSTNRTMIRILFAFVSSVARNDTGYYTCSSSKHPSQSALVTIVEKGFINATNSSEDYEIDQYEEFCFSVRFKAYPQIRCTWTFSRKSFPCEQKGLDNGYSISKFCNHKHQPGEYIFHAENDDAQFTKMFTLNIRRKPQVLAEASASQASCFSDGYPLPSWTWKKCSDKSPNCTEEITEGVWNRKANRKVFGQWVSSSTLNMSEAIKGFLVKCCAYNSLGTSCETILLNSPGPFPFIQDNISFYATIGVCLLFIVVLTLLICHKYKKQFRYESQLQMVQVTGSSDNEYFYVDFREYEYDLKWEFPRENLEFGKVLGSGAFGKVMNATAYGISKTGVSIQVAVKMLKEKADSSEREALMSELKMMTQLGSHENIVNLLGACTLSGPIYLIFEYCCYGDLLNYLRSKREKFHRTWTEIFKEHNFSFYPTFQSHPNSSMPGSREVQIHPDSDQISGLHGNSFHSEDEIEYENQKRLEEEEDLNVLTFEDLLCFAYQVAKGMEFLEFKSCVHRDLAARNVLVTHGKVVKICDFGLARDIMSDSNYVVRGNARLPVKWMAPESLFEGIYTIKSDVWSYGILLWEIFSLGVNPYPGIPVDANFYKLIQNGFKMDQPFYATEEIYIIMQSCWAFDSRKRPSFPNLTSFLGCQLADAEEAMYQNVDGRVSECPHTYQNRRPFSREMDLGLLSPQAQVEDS
Chain of Mast/stem cell growth factor receptor Kit (Homo sapiens) (P10721 whole entry): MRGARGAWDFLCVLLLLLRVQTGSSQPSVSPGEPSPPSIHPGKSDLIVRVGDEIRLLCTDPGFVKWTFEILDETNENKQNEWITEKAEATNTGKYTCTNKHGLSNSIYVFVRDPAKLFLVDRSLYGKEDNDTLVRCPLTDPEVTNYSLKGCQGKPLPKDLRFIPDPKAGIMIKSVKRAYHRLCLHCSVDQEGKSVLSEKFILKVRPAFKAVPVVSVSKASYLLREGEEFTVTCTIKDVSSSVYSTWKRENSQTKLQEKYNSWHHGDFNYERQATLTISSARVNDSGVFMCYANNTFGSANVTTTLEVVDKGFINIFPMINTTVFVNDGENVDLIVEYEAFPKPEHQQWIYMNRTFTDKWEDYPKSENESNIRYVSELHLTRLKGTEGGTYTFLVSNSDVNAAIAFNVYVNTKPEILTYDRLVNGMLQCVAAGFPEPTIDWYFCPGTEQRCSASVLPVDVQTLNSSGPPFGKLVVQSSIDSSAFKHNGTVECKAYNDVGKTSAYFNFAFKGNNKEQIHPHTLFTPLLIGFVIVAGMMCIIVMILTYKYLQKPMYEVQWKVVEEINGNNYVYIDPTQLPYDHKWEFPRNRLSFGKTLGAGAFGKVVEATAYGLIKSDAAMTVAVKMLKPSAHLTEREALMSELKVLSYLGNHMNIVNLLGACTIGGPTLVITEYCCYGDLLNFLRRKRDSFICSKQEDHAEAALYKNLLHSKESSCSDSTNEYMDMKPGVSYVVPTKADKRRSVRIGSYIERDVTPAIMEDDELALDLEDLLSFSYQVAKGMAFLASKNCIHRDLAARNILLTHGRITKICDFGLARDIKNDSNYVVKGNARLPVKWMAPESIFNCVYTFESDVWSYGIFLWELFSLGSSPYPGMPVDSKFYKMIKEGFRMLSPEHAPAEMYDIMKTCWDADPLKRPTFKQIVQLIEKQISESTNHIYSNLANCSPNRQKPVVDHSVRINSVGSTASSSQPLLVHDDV
Chain of RAF proto-oncogene serine/threonine-protein kinase (Homo sapiens), P04049 [Y340D,Y341D] (P04049 whole entry Y340D/Y341D, the tested form may be a part): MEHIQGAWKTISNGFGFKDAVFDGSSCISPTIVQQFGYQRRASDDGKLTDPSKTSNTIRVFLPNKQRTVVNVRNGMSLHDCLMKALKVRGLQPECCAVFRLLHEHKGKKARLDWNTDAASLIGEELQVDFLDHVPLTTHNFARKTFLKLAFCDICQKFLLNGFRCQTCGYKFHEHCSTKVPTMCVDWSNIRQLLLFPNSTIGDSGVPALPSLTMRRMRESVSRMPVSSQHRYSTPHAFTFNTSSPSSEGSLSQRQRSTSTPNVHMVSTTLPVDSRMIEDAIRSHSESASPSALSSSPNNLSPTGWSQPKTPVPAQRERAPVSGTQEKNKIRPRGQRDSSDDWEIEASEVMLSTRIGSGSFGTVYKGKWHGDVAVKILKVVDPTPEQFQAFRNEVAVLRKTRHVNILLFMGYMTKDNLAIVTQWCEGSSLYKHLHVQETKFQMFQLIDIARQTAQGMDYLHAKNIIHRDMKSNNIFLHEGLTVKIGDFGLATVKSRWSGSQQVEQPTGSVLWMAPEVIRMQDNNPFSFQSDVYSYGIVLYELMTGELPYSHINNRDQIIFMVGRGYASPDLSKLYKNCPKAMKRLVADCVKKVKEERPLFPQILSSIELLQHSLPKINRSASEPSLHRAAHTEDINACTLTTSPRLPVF
Chain of Cytochrome P450 2D6 (P10635 whole entry): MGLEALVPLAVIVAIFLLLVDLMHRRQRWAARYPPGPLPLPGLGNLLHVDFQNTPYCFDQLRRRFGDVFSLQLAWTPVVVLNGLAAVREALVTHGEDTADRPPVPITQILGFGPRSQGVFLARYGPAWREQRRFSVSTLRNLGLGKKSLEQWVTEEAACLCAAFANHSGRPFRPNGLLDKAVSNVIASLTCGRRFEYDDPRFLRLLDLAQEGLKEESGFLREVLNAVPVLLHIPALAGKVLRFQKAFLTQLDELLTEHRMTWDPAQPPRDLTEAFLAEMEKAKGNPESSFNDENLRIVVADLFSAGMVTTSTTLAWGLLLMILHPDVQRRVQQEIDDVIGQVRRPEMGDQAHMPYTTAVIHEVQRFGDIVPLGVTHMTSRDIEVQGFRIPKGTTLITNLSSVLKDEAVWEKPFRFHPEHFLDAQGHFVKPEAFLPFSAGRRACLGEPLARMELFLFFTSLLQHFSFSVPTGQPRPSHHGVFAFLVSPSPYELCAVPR
Chain of Tyrosine-protein kinase FRK (Homo sapiens) (P42685 whole entry, the tested form may be a part): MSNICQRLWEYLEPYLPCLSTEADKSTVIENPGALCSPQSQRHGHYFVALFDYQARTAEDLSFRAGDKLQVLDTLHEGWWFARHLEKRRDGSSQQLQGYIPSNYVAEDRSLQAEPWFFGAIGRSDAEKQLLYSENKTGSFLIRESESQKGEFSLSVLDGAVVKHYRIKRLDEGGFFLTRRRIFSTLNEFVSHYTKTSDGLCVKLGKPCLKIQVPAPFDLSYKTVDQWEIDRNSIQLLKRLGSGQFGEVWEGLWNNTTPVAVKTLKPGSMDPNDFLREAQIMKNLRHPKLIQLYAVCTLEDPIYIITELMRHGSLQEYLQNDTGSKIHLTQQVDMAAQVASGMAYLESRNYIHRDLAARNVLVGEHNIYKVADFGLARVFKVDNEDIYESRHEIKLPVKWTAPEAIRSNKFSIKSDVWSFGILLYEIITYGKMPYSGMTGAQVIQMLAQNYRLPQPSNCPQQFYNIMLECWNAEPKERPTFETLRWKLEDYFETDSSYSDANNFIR

## Cc1cccc(Cn2nc(C)c3c(NC(=O)c4csc5c(N)ncnc45)cccc32)n1
[1]
  inhibition: 59%
[2]
  inhibition: 27%
[3]
  pIC50: < 4.30
MDA-MB-231 [4]
  CI: <0.1
MDA-MB-231 [5]
  inhibition: Dose-dependent effect
[6]
  AUC(0-t) at 7 h: 3370 ng·h/mL
[7]
  inhibition: -10%
[8]
  inhibition: 35%
[9]
  Cmax: 900 ng/mL
Angiopoietin-1 receptor [10]
  inhibition: > 60%
[11]
  Tmax: 2 h
[12]
  inhibition: > 60%
[13]
  inhibition: 20%
[14]
  inhibition: > 60%
[15]
  inhibition: 6%
Angiopoietin-1 receptor [16]
  pIC50: 6.68
[17]
  inhibition: > 60%
[18]
  inhibition: 19%
[19]
  inhibition: > 60%
NFS-60
  GI50: 80 nM
[20]
  pIC50: 6.59
Cytochrome P450 2D6
  pIC50: < 4.70
[21]
  bioavailability: 36%
[22]
  inhibition: 2%
